Results on 9 molecules are retold here after ChEMBL document CHEMBL1123052, “Structure-activity relationships for prazosin and WB 4101 analogues as alpha 1-adrenoreceptor antagonists” (J Med Chem, 1985).

Where a name gives a salt, the structure may show the parent alone.

The species named for test [1] is Rattus norvegicus. As to the kind of experiment: (§1) Alpha-2-adrenoceptor blocking activity was determined by antagonism of clonidine induced depression of the twitch responses of the field stimulated prostatic portion of the vas deferens and the potency was expressed as pA2. It is filed as functional. Particulars: read-out: pA2 (converted).
A short description of test [2]: Selectivity as the ratio of pA2 value against alpha 1 receptor to that of alpha-2 receptor. Put shortly: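 Ratio computed as the antilog of the α1 pA2 minus the α2 pA2. The α1 pA2 came from rat epididymal vas deferens against norepinephrine, and the α2 pA2 from field-stimulated prostatic vas deferens against clonidine.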
Test [3] deals with T1, Adrenergic receptor alpha-1 (Rattus norvegicus, UniProt P15823+P23944+P43140).
T1 sequence (P15823 whole entry): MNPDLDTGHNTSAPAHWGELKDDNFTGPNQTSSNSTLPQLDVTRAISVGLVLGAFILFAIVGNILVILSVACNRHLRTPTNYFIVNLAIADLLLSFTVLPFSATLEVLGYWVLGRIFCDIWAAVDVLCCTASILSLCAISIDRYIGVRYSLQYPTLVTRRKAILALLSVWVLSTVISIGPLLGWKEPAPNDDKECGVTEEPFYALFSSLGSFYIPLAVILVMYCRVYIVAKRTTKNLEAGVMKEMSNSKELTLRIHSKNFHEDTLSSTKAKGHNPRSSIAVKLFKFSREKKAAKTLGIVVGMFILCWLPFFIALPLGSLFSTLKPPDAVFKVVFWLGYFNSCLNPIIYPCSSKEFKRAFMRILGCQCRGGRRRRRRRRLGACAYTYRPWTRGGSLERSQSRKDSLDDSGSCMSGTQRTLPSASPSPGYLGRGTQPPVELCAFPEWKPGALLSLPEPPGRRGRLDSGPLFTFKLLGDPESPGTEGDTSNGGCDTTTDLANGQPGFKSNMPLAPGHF
T1 sequence (P23944 whole entry): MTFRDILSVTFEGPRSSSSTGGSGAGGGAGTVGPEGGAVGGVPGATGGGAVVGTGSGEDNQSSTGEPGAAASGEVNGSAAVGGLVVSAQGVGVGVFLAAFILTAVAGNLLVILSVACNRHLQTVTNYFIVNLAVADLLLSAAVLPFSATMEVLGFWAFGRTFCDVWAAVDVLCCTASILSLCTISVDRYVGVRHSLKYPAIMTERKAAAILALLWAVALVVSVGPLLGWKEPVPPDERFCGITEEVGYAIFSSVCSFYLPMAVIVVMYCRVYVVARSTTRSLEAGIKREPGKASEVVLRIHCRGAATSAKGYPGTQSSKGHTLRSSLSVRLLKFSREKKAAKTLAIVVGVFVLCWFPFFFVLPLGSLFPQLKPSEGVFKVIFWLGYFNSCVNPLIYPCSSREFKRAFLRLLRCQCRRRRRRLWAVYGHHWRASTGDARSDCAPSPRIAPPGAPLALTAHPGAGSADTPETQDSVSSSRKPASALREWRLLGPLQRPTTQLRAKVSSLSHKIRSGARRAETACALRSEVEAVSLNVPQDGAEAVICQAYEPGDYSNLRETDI
T1 sequence (P43140 whole entry): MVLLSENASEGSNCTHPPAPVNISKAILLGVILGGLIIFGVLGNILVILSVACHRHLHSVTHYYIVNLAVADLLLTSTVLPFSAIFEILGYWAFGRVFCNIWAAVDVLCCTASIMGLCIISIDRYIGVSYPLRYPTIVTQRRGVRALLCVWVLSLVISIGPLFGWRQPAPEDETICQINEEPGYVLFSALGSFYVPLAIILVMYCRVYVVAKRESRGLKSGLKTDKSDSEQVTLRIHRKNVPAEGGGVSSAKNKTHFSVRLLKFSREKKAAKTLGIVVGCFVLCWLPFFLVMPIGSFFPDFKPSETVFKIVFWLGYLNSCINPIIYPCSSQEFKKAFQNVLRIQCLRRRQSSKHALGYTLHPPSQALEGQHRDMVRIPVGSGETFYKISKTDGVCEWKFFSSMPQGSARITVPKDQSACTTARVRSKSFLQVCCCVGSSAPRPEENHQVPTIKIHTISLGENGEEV
As to the kind of experiment: Alpha-1-Adrenoceptor blocking activity as antagonism of (-)-norepinephrine induced contractions of epididymal vas deferens. The format is functional, tissue-based.

Test [4] has as its target T2, Adrenergic receptor alpha-2 (Rattus norvegicus, UniProt P22086+P19328+P22909).
T2 sequence (P22086 whole entry): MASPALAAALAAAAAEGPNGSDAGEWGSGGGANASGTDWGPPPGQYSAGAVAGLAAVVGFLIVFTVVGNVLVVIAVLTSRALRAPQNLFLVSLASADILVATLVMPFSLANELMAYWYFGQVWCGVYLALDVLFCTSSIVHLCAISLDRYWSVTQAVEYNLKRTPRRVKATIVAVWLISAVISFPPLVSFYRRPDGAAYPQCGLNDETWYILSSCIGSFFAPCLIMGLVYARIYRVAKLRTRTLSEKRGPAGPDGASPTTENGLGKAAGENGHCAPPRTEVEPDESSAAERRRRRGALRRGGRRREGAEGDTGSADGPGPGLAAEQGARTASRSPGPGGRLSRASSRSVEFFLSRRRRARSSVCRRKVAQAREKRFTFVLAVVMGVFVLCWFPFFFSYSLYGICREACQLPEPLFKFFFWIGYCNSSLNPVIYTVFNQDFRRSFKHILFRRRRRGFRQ
T2 sequence (P19328 whole entry): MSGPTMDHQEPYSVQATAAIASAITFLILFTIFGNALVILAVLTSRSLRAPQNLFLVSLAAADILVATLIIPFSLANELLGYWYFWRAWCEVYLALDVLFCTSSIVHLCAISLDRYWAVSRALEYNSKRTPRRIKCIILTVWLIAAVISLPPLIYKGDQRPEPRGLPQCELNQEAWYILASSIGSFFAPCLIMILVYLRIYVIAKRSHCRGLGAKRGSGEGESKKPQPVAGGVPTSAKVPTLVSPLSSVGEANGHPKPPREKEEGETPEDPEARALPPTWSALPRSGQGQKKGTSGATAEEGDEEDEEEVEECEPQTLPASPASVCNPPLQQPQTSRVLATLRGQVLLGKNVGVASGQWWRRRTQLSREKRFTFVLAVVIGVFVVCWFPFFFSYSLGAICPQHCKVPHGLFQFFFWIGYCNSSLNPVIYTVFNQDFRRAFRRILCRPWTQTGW
T2 sequence (P22909 whole entry): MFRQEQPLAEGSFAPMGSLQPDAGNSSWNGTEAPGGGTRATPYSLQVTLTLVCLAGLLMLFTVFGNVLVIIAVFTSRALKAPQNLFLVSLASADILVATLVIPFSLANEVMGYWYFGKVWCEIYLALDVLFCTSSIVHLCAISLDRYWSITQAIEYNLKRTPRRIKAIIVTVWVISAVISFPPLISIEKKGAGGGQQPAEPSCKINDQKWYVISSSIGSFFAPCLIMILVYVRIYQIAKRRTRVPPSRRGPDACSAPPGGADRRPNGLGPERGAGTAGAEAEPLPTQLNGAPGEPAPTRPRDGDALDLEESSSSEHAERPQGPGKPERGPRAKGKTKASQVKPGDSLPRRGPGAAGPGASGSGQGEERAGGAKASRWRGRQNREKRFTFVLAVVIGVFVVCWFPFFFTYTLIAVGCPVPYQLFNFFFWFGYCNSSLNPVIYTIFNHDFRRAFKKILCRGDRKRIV
Described as §1. It is filed as functional, tissue-based. The procedure, abridged: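 Field stimulation 0.1 Hz, 3-ms pulses, 10–35 V. Propranolol, cocaine and deoxycorticosterone present. After 1 h, one tissue was given antagonist for 30 min and the contralateral tissue served as control. Clonidine curves for 50% twitch inhibition gave dose ratios. Three concentrations (two if limited above 30 μM), n≥5; Schild or van Rossum pA2.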

In test [5] the target is T1, Adrenergic receptor alpha-1. As to the kind of experiment: Alpha-1 adrenergic receptor blocking activity was assessed by antagonism of (-)-norepinephrine induced contractions of the epididymal portion of the vas deferens and the potency was expressed as pA2. It is filed as functional, tissue-based. Put shortly: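 Male albino rat (175–200 g) epididymal vas deferens, 14 mm, in Krebs at 37 °C gassed 95% O2–5% CO2, 0.4 g load, with propranolol 1 μM, cocaine 10 μM, deoxycorticosterone acetate 40 μM. ≥1 h equilibration. Cumulative norepinephrine curves: second as control, third after 30 min antagonist. Time-matched untreated tissues. Schild pA2 from EC50 dose ratios, three antagonist concentrations, n≥5 each.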

Consider `COc1cccc(OC)c1OCCNCC1COc2ccccc2O1` (stereo unspecified) [2- (2,6-DIMETHOXYPHENOXYETHYL)AMINOMETHYL-1,4-BENZODIOXANE HYDROCHLORIDE (WB 4101)], for which the Kb in test [1] was 0.513 µM. In addition, the Selectivity ratio in test [2] is 347.
Usually pA2 stands for a measure of antagonist potency on a negative log scale. A higher pA2 goes with higher antagonist potency. Consider `COc1cc2nc(NCC3COc4ccccc4O3)nc(N)c2cc1OC.Cl` (stereo unspecified), for which the Kb in test [1] was 0.676 µM. The Selectivity ratio in test [2] is 11. For the same molecule, the pA2 in test [3] is listed as 7.22.
Consider `COc1cc2nc(N(C)CCOc3c(OC)cccc3OC)nc(N)c2cc1OC.Cl`, for which the pA2 was determined as 5.91 in test [4] and 7.86 in test [3]. Besides, the Selectivity ratio in test [2] came out at 89.
For the molecule `COc1cc2nc(N(C)CCN(C)C(=O)c3ccco3)nc(N)c2cc1OC.Cl`, in test [1], the Kb was 4.27 µM. Further, the Selectivity ratio in test [2] amounted to 65. In test [3], this molecule gave a pA2 of 7.18.
Taken in the same sequence, the figures for `COc1cccc(OC)c1OCCN1CCN(C(=O)c2ccco2)CC1.Cl` were 19.5 µM, 55 and 6.45.
Taken in the same sequence, the figures for `COc1cc2nc(NCCNC(=O)c3ccco3)nc(N)c2cc1OC.Cl` were 6.03 µM, 3890 and 8.81.
The like results for `Cl.O=C(NCCNCC1COc2ccccc2O1)c1ccco1` (stereo unspecified) were, in that order, 1.41 µM, 22 and 7.19.
On to `COc1cc2nc(NCCOc3c(OC)cccc3OC)nc(N)c2cc1OC.Cl`, for which, in test [1], the Kb was 1.15 µM. The Selectivity ratio in test [2] was 87. In test [3], the pA2 came out at 7.88.
For the molecule `Cl.O=C(c1ccco1)N1CCN(CC2COc3ccccc3O2)CC1` (stereo unspecified), the Kb in test [1] was 0.525 µM. In test [5], this molecule showed a pA2 of 6.05. Besides, the Selectivity ratio in test [2] was determined as 0.59.
